# High-throughput results: PubChem, Broad Institute
# An excerpt weighted towards active compounds, which were near 2.1% of everything screened.
# PAX8 reporter – inhibitors of PAX8-driven TPO luciferase reporter, primary screen, RMG-I cells, single concentration. SteadyGlo, 24 h. inhibition, % at 12.6 µM. 360,000 tested, 1.2% active. AID 652154, 2013;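 active = mean replicate inhibition at least 60% with every replicate also reaching 60%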;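 also: luciferase light reporting Pax8 driven TPO promoter activity; plate controls were median of neutral control wells for no effect and mitoxantrone controls for full effect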
# EWS-Fli block – EWS/Fli-driven NR0B1 reporter inhibitors, primary screen, A673 cells, NR0B1 luciferase, luminescence, MLPCN library | viability-normalised | inhibition, % at 12.6 µM | 350,000 tested, 0.67% active | AID 651661, 2012;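 active = mean inhibition of at least 50% after viability correction, with every replicate also passing that limit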;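 also: firefly luciferase signal divided by Alamar Blue viability fluorescence both relative to DMSO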
# XiGFP reactiv – activators of inactive X chromosome reactivation, primary screen, imaging, XiGFP fibroblasts, GFP high-content imaging, set 2. XiGFP mouse fibroblasts, % GFP-positive cells imaging, 3 d; cells co-treated with 5-aza-dC sensitizer; scaled so ellipticine positive control = 100%. AID 743238, 2013. activation, % at 7.58 µM. 360,000 tested, 0.055% active;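 active = mean normalized replicate activation at least 10% and every replicate at or above 10%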;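 also: 0% = median of on-plate neutral control wells and 100% = ellipticine 6 µM median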
#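 material = 68-5-11 XiGFP fibroblast line | medium = DMEM plus 5-aza-dC sensitizer | schedule = 3 days compound exposure | benchmarks = positive control ellipticine, 6 µM final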
# PGC1a acetyl inh – inhibitors of PGC1a acetylation signal, primary screen, cell-based, U2OS, AlphaScreen, inhibitor mode. AlphaScreen anti-acetyl-lysine; with virally co-expressed GCN5 acetyltransferase. inhibition, % at 15.6 µM. 350,000 tested, 0.17% active. AID 651687, 2012;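 active = every replicate shows inhibition of at least 40%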;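 also: 0% = neutral control wells and 100% = positive control wells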
# MLL AF4-AF9 inh – inhibitors of AF4 peptide binding to AF9, primary screen, biochemical, AlphaScreen, biotin-AF4 peptide, FLAG-AF9, single point. AID 651704, 2012. inhibition, % at 10 µM. 350,000 tested, 0.47% active. Protein AF-9 (Homo sapiens), P42568;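 active = every replicate reaching a set inhibition limit, whatever the replicate mean, cut at about 25% in these data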;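 also: 0% = plate neutral control median and 100% = total signal loss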
# Target sequence (P42568 whole entry, looked up): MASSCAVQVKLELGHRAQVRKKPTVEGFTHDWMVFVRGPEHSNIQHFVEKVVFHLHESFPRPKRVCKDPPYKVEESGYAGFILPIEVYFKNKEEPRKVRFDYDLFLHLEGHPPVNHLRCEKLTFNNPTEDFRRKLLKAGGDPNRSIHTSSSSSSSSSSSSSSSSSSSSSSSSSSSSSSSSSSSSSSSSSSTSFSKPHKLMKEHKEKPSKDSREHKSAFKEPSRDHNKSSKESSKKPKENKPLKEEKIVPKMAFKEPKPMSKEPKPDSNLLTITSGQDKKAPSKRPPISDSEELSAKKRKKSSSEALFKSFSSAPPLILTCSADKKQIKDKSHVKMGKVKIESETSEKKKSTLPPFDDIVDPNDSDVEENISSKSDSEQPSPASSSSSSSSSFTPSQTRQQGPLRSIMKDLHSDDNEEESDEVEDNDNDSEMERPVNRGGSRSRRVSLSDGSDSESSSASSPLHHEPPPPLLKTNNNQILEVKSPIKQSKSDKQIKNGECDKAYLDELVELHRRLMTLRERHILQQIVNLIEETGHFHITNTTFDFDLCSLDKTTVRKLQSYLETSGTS
# GSIS activator – GLuc luminescence reporter in INS-1E cells, primary screen for activators of glucose-dependent secretion of insulin; INS-1E GLuc reporter insulin secretion, 2-3 h; activation, % at 16.6 µM; 370,000 tested, 0.61% active; AID 743287, 2014;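 active = lowest replicate activation of at least 40%, so every replicate reaches that level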;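 also: 0% = median of neutral control wells and 100% = median of IBMX positive control wells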
# Starred values were filed as active, the others as inactive; ? = inconclusive; · = no result shown; ! = a repeat was not active.
SMILES,PAX8 reporter,EWS-Fli block,XiGFP reactiv,PGC1a acetyl inh,MLL AF4-AF9 inh,GSIS activator
Cc1cccc(NS(=O)(=O)c2ccc(-c3cnc(C4CC4)o3)cc2)c1C,75*,·,0,-26,5,9
COc1ccc(C2Nc3ccccc3C(=O)N2c2ccc(F)cc2)cc1CSc1ccccn1 (centres undefined),136*,-17,0,·,0,4
COC(=O)C[C@H]1C[C@@H]2c3cc(NC(=O)Nc4ccc(OC)cc4)ccc3O[C@@H]2[C@H](CO)O1,-18,-2,0,4,·,-5
O=C(C[C@@H]1CC[C@@H]2[C@H](COC[C@H](O)CN2Cc2nccs2)O1)NCc1ccc(-c2ccccc2)cc1,22,-3,0,-1,0,5
COc1cc(C=CC(=O)c2cc(OC)c(OC)c(OC)c2)cc(OC)c1OC,96*,26,4,·,0,-4
CC1Oc2ccccc2N(CC(=O)N2CCCCC2)C1=O (centres undefined),-1,-1,0,-12,30*,21
C[C@@H]1CCCCO[C@H](CN(C)Cc2ccccc2)[C@@H](C)CN([C@@H](C)CO)C(=O)c2cc(NC(=O)Nc3ccc(C(F)(F)F)cc3)ccc2O1,119*,?,0,5,0,26
CCNc1nc(NC(C)C)nc(N(C)C#N)n1,18,7,0,8,-1,58*
O=C(NCC1CC1)[C@H]1[C@H](CO)[C@H]2Cn3c(ccc(-c4cccnc4)c3=O)[C@@H]1N2C(=O)C1CCCCC1,·,0,0,·,-9,3
COc1ccccc1NC(=O)N[C@H]1CC[C@@H](CCNS(=O)(=O)c2ccccc2)O[C@@H]1CO,-2,5,0,-18,-2,17
O=C(NC1CCCCC1)N[C@H]1CC[C@H](CCNS(=O)(=O)c2ccccc2)O[C@H]1CO,9,-5,0,12,1,6
NC(=O)[C@H]1CC2(CC(c3cccc(NC(=O)COc4ccc(Cl)cc4)c3)=NO2)CN1C(=O)Cc1ccc([N+](=O)[O-])cc1 (some centres undefined),76*,13,0,·,15,4
CCOc1cc(/C=C2\CN(CC)C/C(=C\c3ccc(O)c(OCC)c3)C2=O)ccc1O,13,61*,1,24,6,-40
CCC(=O)Nc1ccc2c(c1)OC[C@@H](C)N(C(=O)CN(C)C)C[C@H](C)[C@@H](OC)CN(C)C2=O,-8,3,0,9,-2,18
C/C=C/c1ccc([C@@H]2[C@H](CO)N(Cc3cncnc3)C23CN(C(=O)CC)C3)cc1,·,5,0,6,0,-7
O=C(Nc1cccc(S(=O)(=O)C(F)(F)F)c1)[C@@H]1O[C@H](CO)[C@@H](O)[C@H]1O,14,-6,2,2,1,43*
COc1cc(OC)c2c(-c3cccc(-c4ccc(OC(F)(F)F)cc4)c3)cc(=O)oc2c1,-4,-3,0,-2,-1,0
O=C(C[C@@H]1C/C=C/CC[C@H](Cc2ccc(F)cc2)C(=O)OC[C@@H](Cc2ccccc2)NC1=O)N[C@H](CO)Cc1ccccc1,103*,?,0,-3,-5,-6
CCCCc1c(-c2ccccc2OC)ncn1CCc1ccccc1,12,19,0,·,15,46*
Cc1cc(NC(=O)CCCS(=O)(=O)c2nc(-c3cccs3)cc(C(F)(F)F)n2)no1,106*,·,·,-12,·,1
C[C@@H]1CN([C@@H](C)CO)C(=O)c2cc(NC(=O)c3ccccc3)ccc2O[C@@H](C)CCCCO[C@@H]1CN(C)Cc1ccc(C(F)(F)F)cc1,77*!,15,0,3,-7,0
CCc1nnc(NC(=O)CCS(=O)(=O)c2ccc(C)cc2)s1,64*,-36,0,2,7,2
CCCCCC(=O)N1C[C@H](n2cc(-c3ccc(F)cc3)nn2)[C@@H](O)C[C@@H]1c1ccc(Cl)cc1,82*,9,0,20,-3,-11
C[C@H](CO)N1C[C@H](C)[C@H](CN(C)S(=O)(=O)c2ccc(Cl)cc2)Oc2ccc(NC(=O)c3ccncc3)cc2CC1=O,-5,8,-1,5,0,10
